Five compounds from ChEMBL document CHEMBL5104214, “Efficient selective targeting of Candida CYP51 by oxadiazole derivatives designed from plant cuminaldehyde” (RSC Med Chem, 2022) can be followed below.

Data set [1] in a line: Cytotoxicity against human F180 cells assessed as cell growth inhibition at 10 times MIC50 against Candida albicans SC5314 incubated for 48 hrs by SRB assay. The class given is toxicity, cell-based. The conditions noted are these: f180, 48 h. An outline of the steps: (§1)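 SRB assay on normal human skin fibroblasts F-180 in DMEM with 15% FBS, 37 °C, 5% CO2. Seeded 20 000 cells/well and left overnight, then compounds at 10, 20 and 30 μg ml−1 for 48 h; DMSO vehicle ≤0.1%. TCA fixation, 0.4% SRB stain, dye solubilised in 10 mM Tris, OD 492 nm. Six repeats.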

A short description of data set [2]: Cytotoxicity against human F180 cells assessed as cell growth inhibition at 15 times MIC50 against Candida auris incubated for 48 hrs by SRB assay. Type of data set: toxicity, cell-based. As to conditions: f180, 48 h. An outline of the steps: as §1
Data set [3] has as its system Candida albicans. Put plainly: Antifungal activity against Candida albicans SC5314 assessed as inhibition of fungal growth incubated for 24 hrs by microdilution assay. Type of data set: functional. An outline of the steps: (§2)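 Broth microdilution per CLSI. Inoculum 10^5 CFU mL−1, compounds at 1, 3, 5, 10, 25, 50, 100 and 200 μg ml−1, 37 °C for 24 h. Turbidity read at 570 nm. MIC50 is the concentration giving 50% growth inhibition, from curve fitting. Triplicate.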

The subject of data set [4] is Candida albicans. Put plainly: Antifungal activity against Candida albicans SC5314 assessed as inhibition of fungal growth at 100 ug/ml incubated for 24 hrs by spotting assay relative to control. Type of data set: functional. Further details: scale not given: the % may be the effect or the level left. The conditions noted are these: dose 100 µg/ml. The method, boiled down:
(§3)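 Spotting screen: SDA plates streaked with 0.1 ml culture at 10^4 CFU ml−1, 5 μl of compound applied, 24 h at 37 °C. C. albicans SC5314 or C. auris clinical isolate kept on SDA at 37 °C. Growth inhibition judged against untreated control.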

In data set [5] the test system is [Candida] auris. Put plainly: Antifungal activity against Candida auris clinical isolate assessed as inhibition of fungal growth incubated for 24 hrs by microdilution assay. Type of data set: functional. The conditions noted are these: Candidozyma auris. An outline of the steps:
as §2

Data set [6] deals with [Candida] auris. The data set can be described thus: Antifungal activity against Candida auris clinical isolate assessed as inhibition of fungal growth at 100 ug/ml incubated for 24 hrs by spotting assay relative to control. As to conditions: dose 100 µg/ml. The class given is functional, Candidozyma auris. Further details: scale not given: the % may be the effect or the level left. An outline of the steps:
as §3

Data set [7] deals with T1, Lanosterol 14-alpha demethylase (Candida albicans (strain SC5314 / ATCC MYA-2876) (Yeast), UniProt P10613). The data set can be described thus: Inhibition of Candida albicans CYP51 assessed as ergosterol level incubated for 18 hrs by GC/MS analysis relative to control. An outline of the steps: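 C. albicans colony grown in SDB 18 h at 37 °C with compound at its MIC50; untreated cells as negative control. Washed, normalized cells saponified in 60% alcoholic KOH, 80 °C 1 h. Sterols hexane-extracted, silylated (MSTFA/TMCS), analysed by GC-MS with ergosterol standard for retention time. Content expressed as AUC treated/AUC untreated × 100.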

For data set [8], the target named is T1, Lanosterol 14-alpha demethylase. Put plainly: Inhibition of candida albicans CYP51 using 7-ethoxyresorufin as fluorescent substrate incubated for 10 mins in the presence of NADPH by fluorescence based spectroscopic microtiter plate reader analysis. The method, boiled down: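 CaCYP51 bactosomes in pH 7.4 phosphate buffer with 5 mM MgCl2 and the substrate 7-ethoxyresorufin. Inhibitor at 0, 0.1, 1, 10 and 100 μg ml−1. Started with 4 mM NADPH, shaken 10 min at 37 °C under yellow light. Resorufin read every 30 s (ex 572/em 604 nm). IC50 from curve fitting; fluconazole positive control.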

Data set [9] can be described thus: Cytotoxicity against human F180 cells assessed as cell growth inhibition at 2.3 times MIC50 against Candida auris incubated for 48 hrs by SRB assay. The conditions noted are these: f180, 48 h. Type of data set: toxicity, cell-based. The method, boiled down: as §1
Data set [10] is described as follows: Cytotoxicity against human F180 cells assessed as cell growth inhibition at 3 times MIC50 against Candida albicans SC5314 incubated for 48 hrs by SRB assay. As to conditions: f180, 48 h. Type of data set: toxicity, cell-based. The method, boiled down: as §1
Data set [11] can be described thus: Cytotoxicity against human F180 cells assessed as cell growth inhibition at 60 times MIC50 against Candida albicans SC5314 incubated for 48 hrs by SRB assay. The class given is toxicity, cell-based. The conditions noted are these: f180, 48 h. An outline of the steps:
as §1

Data set [12] relates to CYP3A4 vs Candida albicans CYP51. Put plainly: Selectivity index, ratio of IC50 for inhibition of human CYP3A4 using luciferin-IPA as substrate to IC50 for inhibition of candida albicans CYP51 using 7-ethoxyresorufin as fluorescent substrate. The class given is toxicity. The conditions noted are these: probe luciferin-IPA (CYP3A4), 7-ethoxyresorufin (CYP51).
Data set [13] deals with T1, Lanosterol 14-alpha demethylase. The data set can be described thus: Potency index, ratio of fluconazole IC50 to test compound IC50 for inhibition of Candida albicans CYP51 using 7-ethoxyresorufin as fluorescent substrate incubated for 10 mins in the presence of NADPH by fluorescence based spectroscopic microtiter plate reader analysis. The method, boiled down:
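Ratio of fluconazole IC50 to compound IC50 against CaCYP51. Bactosomes with 7-ethoxyresorufin in pH 7.4 phosphate, 5 mM MgCl2. Inhibitor at 0–100 μg ml−1. Reaction started with 4 mM NADPH, 10 min at 37 °C, resorufin fluorescence ex 572/em 604 nm.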

The nature of data set [14]: Cytotoxicity against human F180 cells assessed as cell growth inhibition at 37.5 times MIC50 against Candida auris incubated for 48 hrs by SRB assay. Type of data set: toxicity, cell-based. As to conditions: f180, 48 h. The method, boiled down:
as §1

Another data set addresses Cytochrome P450 3A4 (Homo sapiens, UniProt P08684). The data set can be described thus: Inhibition of human CYP3A4 using luciferin-IPA as substrate preincubated for 10 mins followed by NADPH addition and measured after 30 mins by luminescence based assay. The class given is ADME.
In data set [15] the test system is Candida albicans. The data set can be described thus: Potency index, ratio of fluconazole MIC50 to test compound MIC50 for antifungal activity against Candida albicans SC5314 assessed as inhibition of fungal growth incubated for 24 hrs by microdilution assay. The class given is functional. The method, boiled down:
(§4)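 MIC50 ratio. MIC50 of fluconazole and of compound by broth microdilution: 10^5 CFU mL−1 inoculum, 1–200 μg ml−1, 37 °C for 24 h, turbidity at 570 nm, triplicate. Ratio taken as fluconazole MIC50 over compound MIC50.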

For data set [16], the system named is [Candida] auris. Put plainly: Potency index, ratio of fluconazole MIC50 to test compound MIC50 for antifungal activity against Candida auris clinical isolate assessed as inhibition of fungal growth incubated for 24 hrs by microdilution assay. The class given is functional, Candidozyma auris. The method, boiled down: as §4
Data set [17] is described as follows: Cytotoxicity against human F180 cells assessed as cell growth inhibition at 1 times MIC50 against Candida auris incubated for 48 hrs by SRB assay. The class given is toxicity, cell-based. The conditions noted are these: f180, 48 h. An outline of the steps:
as §1

The nature of data set [18]: Cytotoxicity against human F180 cells assessed as cell growth inhibition at 6 times MIC50 against Candida albicans SC5314 incubated for 48 hrs by SRB assay. Type of data set: toxicity, cell-based. As to conditions: f180, 48 h. An outline of the steps: as §1

In brackets after ≈: the same amount, converted by molar mass. Some results are limits rather than exact numbers.

T1 sequence (P10613 whole entry): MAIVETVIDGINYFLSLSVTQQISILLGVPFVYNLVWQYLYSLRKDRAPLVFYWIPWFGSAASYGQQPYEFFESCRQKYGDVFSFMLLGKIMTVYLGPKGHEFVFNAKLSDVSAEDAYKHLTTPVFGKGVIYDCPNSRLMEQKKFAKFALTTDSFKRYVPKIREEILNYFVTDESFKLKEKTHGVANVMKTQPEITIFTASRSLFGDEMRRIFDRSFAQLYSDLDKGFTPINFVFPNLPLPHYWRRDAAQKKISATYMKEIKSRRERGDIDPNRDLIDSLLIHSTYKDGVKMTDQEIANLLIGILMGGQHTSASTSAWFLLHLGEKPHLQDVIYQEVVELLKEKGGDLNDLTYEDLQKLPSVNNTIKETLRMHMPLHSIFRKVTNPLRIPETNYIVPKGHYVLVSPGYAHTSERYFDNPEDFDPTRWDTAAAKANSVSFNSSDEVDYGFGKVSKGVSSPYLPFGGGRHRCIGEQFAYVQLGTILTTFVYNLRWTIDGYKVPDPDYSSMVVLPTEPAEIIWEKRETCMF
Cytochrome P450 3A4, sequence (P08684 whole entry): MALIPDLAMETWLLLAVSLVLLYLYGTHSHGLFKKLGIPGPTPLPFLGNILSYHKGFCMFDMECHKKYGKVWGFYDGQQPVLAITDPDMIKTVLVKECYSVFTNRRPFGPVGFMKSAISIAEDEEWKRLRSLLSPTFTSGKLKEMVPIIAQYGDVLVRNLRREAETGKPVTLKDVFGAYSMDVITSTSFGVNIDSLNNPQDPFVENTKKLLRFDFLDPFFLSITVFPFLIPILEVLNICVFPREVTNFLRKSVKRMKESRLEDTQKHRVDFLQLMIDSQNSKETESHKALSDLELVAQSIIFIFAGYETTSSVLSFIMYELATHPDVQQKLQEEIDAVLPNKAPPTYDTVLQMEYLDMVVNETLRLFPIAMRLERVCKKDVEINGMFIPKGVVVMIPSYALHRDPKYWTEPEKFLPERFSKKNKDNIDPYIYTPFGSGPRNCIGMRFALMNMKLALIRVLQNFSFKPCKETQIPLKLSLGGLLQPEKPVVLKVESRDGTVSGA

On to `CC(C)c1ccc(-c2nnc(Nc3ccc(F)cc3)o2)cc1`, for which the Activity result is recorded as “Non-Toxic” in data set [1], “Non-Toxic” in [2], 80% with Candida albicans [4] and 40% in data set [Candida] auris [6]. Also, the figures for the MIC50 (in the data set with Candida albicans [3]; in data set [Candida] auris [5]) were 3 µg/mL (≈ 10.1 µM) and 2.08 µg/mL (≈ 7 µM), respectively.

On to `OC(Cn1cncn1)(Cn1cncn1)c1ccc(F)cc1F` [FLUCONAZOLE], for which, in [7], the “inhibition (INH)” value worked out at 35.6%. Also, the MIC50 in the data set on Candida albicans [3] stood at 25 µg/mL (≈ 81.6 µM); in data set [Candida] auris [5] it was 600 µg/mL (≈ 1960 µM). Moreover, the IC50 in data set [8] was 29 µM.

Regarding `COc1cccc(Nc2nnc(-c3ccc(C(C)C)cc3)o2)c1`, the Activity result is “Non-Toxic” in [9], “Non-Toxic” in [10], 83% in the data set on Candida albicans [4] and 85% in data set [Candida] auris [6]. Also, the MIC50 stood at 10 µg/mL (≈ 32.3 µM) with Candida albicans [3] and 12 µg/mL (≈ 38.8 µM) in data set [Candida] auris [5].

With `CC(C)(C)c1ccc(-c2nnc(Nc3ccc(Cl)cc3)o2)cc1`, the Activity entry in data set [11] is reported as “Non-Toxic”; in data set [14], “Non-Toxic”; in the data set with Candida albicans [4] it was 99.3%; in data set [Candida] auris [6], 99%. Further, in data set [7], the “inhibition (INH)” value amounted to 70.3%. The selectivity ratio in [12] is more than 10000. The “Ratio IC50” value in data set [13] was determined as 10. Besides, the values for the IC50 (on Cytochrome P450 3A4; in data set [8]) were more than 30500 µM and 2.75 µM, respectively. The Ratio in the data set on Candida albicans [15] was found to be 50; in data set [Candida] auris [16] it was 750. For the same compound, the MIC50 amounted to 0.5 µg/mL (≈ 1.53 µM) in the data set with Candida albicans [3] and 0.8 µg/mL (≈ 2.44 µM) in [Candida] auris [5].

For the compound `COc1cccc(Nc2nnc(-c3ccc(C(C)(C)C)cc3)o2)c1`, the Activity result is “Non-Toxic” in [17], “Non-Toxic” in data set [18], 57% with Candida albicans [4] and 86% in data set [Candida] auris [6]. In addition, the MIC50 in the data set with Candida albicans [3] was 5 µg/mL (≈ 15.5 µM); in data set [Candida] auris [5], 30 µg/mL (≈ 92.8 µM).
